Reference: ChEMBL document CHEMBL3875205, “Macrocyclic MEK1/2 inhibitor with efficacy in a mouse model of cardiomyopathy caused by lamin A/C gene mutation” (Bioorg Med Chem, 2017)

Columns and labels:
Mus musculus [1] = test: Toxicity in LmnaH222P/H222P mouse model of cardiomyopathy assessed as serum creatinine level at 6 mg/kg/day, po administered 6 days per week via gavage starting from 14 weeks of age up to 20 weeks of age (reference value: 0.45 +/- 0.01 mg/dl); type: organism-based, Heart; conditions: in vivo
Mus musculus [2] = test: Toxicity in LmnaH222P/H222P mouse model of cardiomyopathy assessed as serum creatinine level at 3 mg/kg/day, po administered 6 days per week via gavage starting from 14 weeks of age up to 20 weeks of age (reference value: 0.45 +/- 0.01 mg/dl); type: organism-based, Heart; conditions: in vivo
Mus musculus [3] = test: Toxicity in LmnaH222P/H222P mouse model of cardiomyopathy assessed as total bilirubin content in serum at 6 mg/kg/day, po administered 6 days per week via gavage starting from 14 weeks of age up to 20 weeks of age (reference value: 0.36 +/- 0.02 mg/L); type: organism-based, Heart; conditions: in vivo
[4] = Effect on body mass in LmnaH222P/H222P mouse model of cardiomyopathy at 6 mg/kg/day, po administered 6 days per week via gavage starting from 14 weeks of age up to 20 weeks of age (reference value: 23.19 +/- 0.43); type: ADME, organism-based, Heart; conditions: in vivo
Mus musculus [5] = test: Toxicity in LmnaH222P/H222P mouse model of cardiomyopathy assessed as serum alkaline phosphatase activity at 6 mg/kg/day, po administered 6 days per week via gavage starting from 14 weeks of age up to 20 weeks of age (reference value: 91.5 +/- 6.99 U/L); type: organism-based, Heart; conditions: in vivo
Mus musculus [6] = test: Toxicity in LmnaH222P/H222P mouse model of cardiomyopathy assessed as serum alanine aminotransferase activity at 3 mg/kg/day, po administered 6 days per week via gavage starting from 14 weeks of age up to 20 weeks of age (reference value: 56 +/- 10.55 U/L); type: organism-based, Heart; conditions: in vivo
Mus musculus [7] = test: Protective activity in LmnaH222P/H222P mouse model of cardiomyopathy assessed as mean survival days at 3 mg/kg, po administered 6 days per week via gavage starting from 10 weeks of age continued up to mouse death (reference value: 202 day); type: functional, Heart
Mus musculus [8] = test: Toxicity in LmnaH222P/H222P mouse model of cardiomyopathy assessed as appearance of hemosiderin-laden macrophages in spleen at 3 to 6 mg/kg/day, po administered 6 days per week via gavage starting from 14 weeks of age up to 20 weeks of age by hematoxylin and eosin staining based assay; type: organism-based; conditions: in vivo
In short: (§1)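 Liver, kidney and spleen from male Lmna H222P/H222P mice given vehicle or 3 or 6 mg/kg/day by gavage 6 days/week from 14 to 20 weeks. Tissues were fixed in 4% formaldehyde for 48 h, paraffin-embedded, sectioned at 5 μm and stained with hematoxylin and eosin. Findings were recorded for each individual sample.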

Mus musculus [9] = test: Toxicity in LmnaH222P/H222P mouse model of cardiomyopathy assessed as serum alanine aminotransferase activity at 6 mg/kg/day, po administered 6 days per week via gavage starting from 14 weeks of age up to 20 weeks of age (reference value: 56 +/- 10.55 U/L); type: organism-based, Heart; conditions: in vivo
Mus musculus [10] = test: Toxicity in LmnaH222P/H222P mouse model of cardiomyopathy assessed as serum amylase activity at 6 mg/kg/day, po administered 6 days per week via gavage starting from 14 weeks of age up to 20 weeks of age (reference value: 1102 +/- 53.63 U/L); type: organism-based, Heart; conditions: in vivo
[11] = target: Dual specificity mitogen-activated protein kinase kinase; MEK1/2 (Homo sapiens, UniProt P36507+Q02750); test: Inhibition of MEK1/2 in human HT-29 cells assessed as reduction in cell proliferation after 72 hrs by CellTiter-Glo assay; type: cell-based
In short: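 HT-29 cells were plated at 2,000/well in DMEM or RPMI with 10% FBS and left overnight at 37°C, 5% CO2. Medium was replaced with compound at 3-fold dilutions from 3.3 µM to 4.5 nM. After 72 h, viability was read by CellTiter-Glo luminescence and IC50 calculated.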

Mus musculus [12] = test: Hepatotoxicity in LmnaH222P/H222P mouse model of cardiomyopathy assessed as hepatocyte necrosis at 3 to 6 mg/kg/day, po administered 6 days per week via gavage starting from 14 weeks of age up to 20 weeks of age by hematoxylin and eosin staining based assay; type: toxicity, organism-based; conditions: hepatocytes; in short: as §1
Mus musculus [13] = test: Toxicity in LmnaH222P/H222P mouse model of cardiomyopathy assessed as total bilirubin content in serum at 3 mg/kg/day, po administered 6 days per week via gavage starting from 14 weeks of age up to 20 weeks of age (reference value: 0.36 +/- 0.02 mg/L); type: organism-based, Heart; conditions: in vivo
Mus musculus [14] = test: Toxicity in LmnaH222P/H222P mouse model of cardiomyopathy assessed as blood urea nitrogen level at 6 mg/kg/day, po administered 6 days per week via gavage starting from 14 weeks of age up to 20 weeks of age (reference value: 17.98 +/- 0.94 mg/dl); type: organism-based, Heart; conditions: in vivo
Mus musculus [15] = test: Protective activity in LmnaH222P/H222P mouse model of cardiomyopathy assessed as mean survival days at 6 mg/kg, po administered 6 days per week via gavage starting from 10 weeks of age continued up to mouse death (reference value: 202 day); type: functional, Heart
[16] = Effect on body mass in LmnaH222P/H222P mouse model of cardiomyopathy at 3 mg/kg/day, po administered 6 days per week via gavage starting from 14 weeks of age up to 20 weeks of age (reference value: 23.19 +/- 0.43); type: ADME, organism-based, Heart; conditions: in vivo
Mus musculus [17] = test: Nephrotoxicity in LmnaH222P/H222P mouse model of cardiomyopathy assessed as interstitial nephritis at 3 to 6 mg/kg/day, po administered 6 days per week via gavage starting from 14 weeks of age up to 20 weeks of age by hematoxylin and eosin staining based assay; type: toxicity, organism-based; conditions: in vivo; in short: as §1
Mus musculus [18] = test: Hepatotoxicity in LmnaH222P/H222P mouse model of cardiomyopathy assessed as inflammation at 3 to 6 mg/kg/day, po administered 6 days per week via gavage starting from 14 weeks of age up to 20 weeks of age by hematoxylin and eosin staining based assay; type: toxicity, organism-based; conditions: in vivo; in short: as §1
Mus musculus [19] = test: Hepatotoxicity in LmnaH222P/H222P mouse model of cardiomyopathy assessed as cholestasis at 3 to 6 mg/kg/day, po administered 6 days per week via gavage starting from 14 weeks of age up to 20 weeks of age by hematoxylin and eosin staining based assay; type: toxicity, organism-based; conditions: in vivo; in short: as §1
Mus musculus [20] = test: Toxicity in LmnaH222P/H222P mouse model of cardiomyopathy assessed as ratio of blood urea nitrogen to serum creatinine at 6 mg/kg/day, po administered 6 days per week via gavage starting from 14 weeks of age up to 20 weeks of age (reference value: 20.14 +/- 1.25); type: organism-based, Heart; conditions: in vivo
Mus musculus [21] = test: Toxicity in LmnaH222P/H222P mouse model of cardiomyopathy assessed as blood urea nitrogen level at 3 mg/kg/day, po administered 6 days per week via gavage starting from 14 weeks of age up to 20 weeks of age (reference value: 17.98 +/- 0.94 mg/dl); type: organism-based, Heart; conditions: in vivo
Mus musculus [22] = test: Toxicity in LmnaH222P/H222P mouse model of cardiomyopathy assessed as serum alkaline phosphatase activity at 3 mg/kg/day, po administered 6 days per week via gavage starting from 14 weeks of age up to 20 weeks of age (reference value: 91.5 +/- 6.99 U/L); type: organism-based, Heart; conditions: in vivo
Mus musculus [23] = test: Nephrotoxicity in LmnaH222P/H222P mouse model of cardiomyopathy assessed as glomeruli abnormalities at 3 to 6 mg/kg/day, po administered 6 days per week via gavage starting from 14 weeks of age up to 20 weeks of age by hematoxylin and eosin staining based assay; type: toxicity, organism-based; conditions: in vivo; in short: as §1
Mus musculus [24] = test: Toxicity in LmnaH222P/H222P mouse model of cardiomyopathy assessed as ratio of blood urea nitrogen to serum creatinine at 3 mg/kg/day, po administered 6 days per week via gavage starting from 14 weeks of age up to 20 weeks of age (reference value: 20.14 +/- 1.25); type: organism-based, Heart; conditions: in vivo
Mus musculus [25] = test: Toxicity in LmnaH222P/H222P mouse model of cardiomyopathy assessed as serum amylase activity at 3 mg/kg/day, po administered 6 days per week via gavage starting from 14 weeks of age up to 20 weeks of age (reference value: 1102 +/- 53.63 U/L); type: organism-based, Heart; conditions: in vivo

Which results are given for `O=S1(=O)Nc2c(cc(F)c(F)c2Nc2ccc(I)cc2F)OCC(O)C(O)CC12CC2` (single isomer, unassigned; form 1)?
Activity (Mus musculus [1]): 0.46 mg/dL; Activity (Mus musculus [2]): 0.46 mg/dL; Activity (Mus musculus [3]): 0.37 mg/L; Activity [4]: 22.93; Activity (Mus musculus [5]): 113 U/L; Activity (Mus musculus [6]): 69.6 U/L; MSD (Mus musculus [7]): 225 days; Activity (Mus musculus [8]): Non-Toxic; Activity (Mus musculus [9]): 69.6 U/L; Activity (Mus musculus [10]): 1086 U/L; IC50 [11]: 16 nM; Activity (Mus musculus [12]): Non-Toxic; Activity (Mus musculus [13]): 0.32 mg/L; Activity (Mus musculus [14]): 19.12 mg/dL; MSD (Mus musculus [15]): 225 days; Activity [16]: 24.06; Activity (Mus musculus [17]): Non-Toxic; Activity (Mus musculus [18]): Non-Toxic; Activity (Mus musculus [19]): Non-Toxic; Ratio (Mus musculus [20]): 20.77; Activity (Mus musculus [21]): 18.04 mg/dL; Activity (Mus musculus [22]): 104.5 U/L; Activity (Mus musculus [23]): Non-Toxic; Ratio (Mus musculus [24]): 19.66; Activity (Mus musculus [25]): 1372 U/L
